Measured values taken from ChEMBL document CHEMBL4689842, “EUbOPEN Chemogenomics Library wave 1” (2021).

Test system: U2OS
Assay: Multiplex assay against U2OS
Assay type: toxicity, cell-based
Conditions: human
Method in brief: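 Cells stained live at seeding with Hoechst33342, BioTracker Green Microtubule Cytoskeleton Dye, MitoTracker Red and Annexin V Alexa Fluor 680 were imaged on a CQ1 microscope at 37°C and 5% CO2 after compound addition. Their classification by CellPathfinder machine-learning gating ran from Hoechst high-intensity objects versus normal cells, to healthy, pyknosed or fragmented nuclei among normal cells, to mitotic or apoptotic among pyknosed cells. Tubulin, mitochondrial-mass and membrane-permeability phenotypes are per cents of healthy-nucleus cells.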

[1] = 12 h, 1 µM, compound concentration 1 uM, replicate 1
[2] = 12 h, 1 µM, compound concentration 1 uM, replicate 2
[3] = 12 h, 10 µM, compound concentration 10 uM, replicate 1
[4] = 12 h, 10 µM, compound concentration 10 uM, replicate 2
[5] = 24 h, 1 µM, compound concentration 1 uM, replicate 1
[6] = 24 h, 1 µM, compound concentration 1 uM, replicate 2
[7] = 24 h, 10 µM, compound concentration 10 uM, replicate 1
[8] = 24 h, 10 µM, compound concentration 10 uM, replicate 2
[9] = 48 h, 1 µM, compound concentration 1 uM, replicate 1
[10] = 48 h, 1 µM, compound concentration 1 uM, replicate 2
[11] = 48 h, 10 µM, compound concentration 10 uM, replicate 1
[12] = 48 h, 10 µM, compound concentration 10 uM, replicate 2

COc1ccc(-c2ccc3ncc4c(c3c2)n(-c2ccc(N3CCNCC3)c(C(F)(F)F)c2)c(=O)n4C)cn1.O=C(O)/C=C\C(=O)O [BGT-226]
Population Apoptotic (%) [1]: 86% | Population Fragmented Nuclei (%) [1]: 50% | Population Healthy Nuclei (%) [1]: 10% | Population Hoechst High Intensity Objects (%) [1]: 14% | Population Membrane Permeable-Phenotype (%) [1]: 58% | Population Mitotic Cells (%) [1]: 13% | Population Normal (%) [1]: 85% | Population Pyknosed Nuclei (%) [1]: 38% | Total Cell Count [1]: 182 | Population Apoptotic (%) [2]: 81% | Population Fragmented Nuclei (%) [2]: 24% | Population Healthy Nuclei (%) [2]: 45% | Population Hoechst High Intensity Objects (%) [2]: 17% | Population Membrane Permeable-Phenotype (%) [2]: 70% | Population Mitochondria Different-Phenotype (%) [2]: 94% | Population Mitotic Cells (%) [2]: 18% | Population Normal (%) [2]: 82% | Population Pyknosed Nuclei (%) [2]: 29% | Population Tubulin-Different-Phenotype (%) [2]: 94% | Total Cell Count [2]: 45 | Population Apoptotic (%) [3]: 97% | Population Fragmented Nuclei (%) [3]: 33% | Population Healthy Nuclei (%) [3]: 1% | Population Hoechst High Intensity Objects (%) [3]: 13% | Population Membrane Permeable-Phenotype (%) [3]: 50% | Population Mitochondria Different-Phenotype (%) [3]: 50% | Population Mitotic Cells (%) [3]: 2% | Population Normal (%) [3]: 86% | Population Pyknosed Nuclei (%) [3]: 65% | Population Tubulin-Different-Phenotype (%) [3]: 50% | Total Cell Count [3]: 258 | Population Apoptotic (%) [4]: 100% | Population Fragmented Nuclei (%) [4]: 70% | Population Healthy Nuclei (%) [4]: 9% | Population Hoechst High Intensity Objects (%) [4]: 62% | Population Membrane Permeable-Phenotype (%) [4]: 24% | Population Mitochondria Different-Phenotype (%) [4]: 32% | Population Mitotic Cells (%) [4]: 0% | Population Normal (%) [4]: 37% | Population Pyknosed Nuclei (%) [4]: 19% | Population Tubulin-Different-Phenotype (%) [4]: 24% | Total Cell Count [4]: 675 | Population Apoptotic (%) [5]: 98% | Population Fragmented Nuclei (%) [5]: 47% | Population Healthy Nuclei (%) [5]: 5% | Population Hoechst High Intensity Objects (%) [5]: 14% | Population Membrane Permeable-Phenotype (%) [5]: 75% | Population Mitochondria Different-Phenotype (%) [5]: 87% | Population Mitotic Cells (%) [5]: 1% | Population Normal (%) [5]: 85% | Population Pyknosed Nuclei (%) [5]: 47% | Population Tubulin-Different-Phenotype (%) [5]: 75% | Total Cell Count [5]: 181 | Population Apoptotic (%) [6]: 83% | Population Fragmented Nuclei (%) [6]: 20% | Population Healthy Nuclei (%) [6]: 40% | Population Hoechst High Intensity Objects (%) [6]: 30% | Population Membrane Permeable-Phenotype (%) [6]: 66% | Population Mitochondria Different-Phenotype (%) [6]: 91% | Population Mitotic Cells (%) [6]: 16% | Population Normal (%) [6]: 69% | Population Pyknosed Nuclei (%) [6]: 40% | Population Tubulin-Different-Phenotype (%) [6]: 91% | Total Cell Count [6]: 43 | Population Apoptotic (%) [7]: 97% | Population Fragmented Nuclei (%) [7]: 39% | Population Healthy Nuclei (%) [7]: 0% | Population Hoechst High Intensity Objects (%) [7]: 15% | Population Membrane Permeable-Phenotype (%) [7]: 100% | Population Mitochondria Different-Phenotype (%) [7]: 100% | Population Mitotic Cells (%) [7]: 2% | Population Normal (%) [7]: 84% | Population Pyknosed Nuclei (%) [7]: 59% | Population Tubulin-Different-Phenotype (%) [7]: 100% | Total Cell Count [7]: 269 | Population Apoptotic (%) [8]: 100% | Population Fragmented Nuclei (%) [8]: 79% | Population Healthy Nuclei (%) [8]: 10% | Population Hoechst High Intensity Objects (%) [8]: 64% | Population Membrane Permeable-Phenotype (%) [8]: 69% | Population Mitochondria Different-Phenotype (%) [8]: 60% | Population Mitotic Cells (%) [8]: 0% | Population Normal (%) [8]: 35% | Population Pyknosed Nuclei (%) [8]: 9% | Population Tubulin-Different-Phenotype (%) [8]: 60% | Total Cell Count [8]: 614 | Population Fragmented Nuclei (%) [9]: 45% | Population Healthy Nuclei (%) [9]: 3% | Population Hoechst High Intensity Objects (%) [9]: 22% | Population Membrane Permeable-Phenotype (%) [9]: 80% | Population Mitochondria Different-Phenotype (%) [9]: 80% | Population Normal (%) [9]: 77% | Population Pyknosed Nuclei (%) [9]: 50% | Population Tubulin-Different-Phenotype (%) [9]: 80% | Total Cell Count [9]: 185 | Population Apoptotic (%) [10]: 100% | Population Fragmented Nuclei (%) [10]: 25% | Population Healthy Nuclei (%) [10]: 35% | Population Hoechst High Intensity Objects (%) [10]: 34% | Population Membrane Permeable-Phenotype (%) [10]: 90% | Population Mitochondria Different-Phenotype (%) [10]: 90% | Population Mitotic Cells (%) [10]: 0% | Population Normal (%) [10]: 65% | Population Pyknosed Nuclei (%) [10]: 39% | Population Tubulin-Different-Phenotype (%) [10]: 90% | Total Cell Count [10]: 43 | Population Apoptotic (%) [11]: 97% | Population Fragmented Nuclei (%) [11]: 40% | Population Healthy Nuclei (%) [11]: 3% | Population Hoechst High Intensity Objects (%) [11]: 18% | Population Membrane Permeable-Phenotype (%) [11]: 71% | Population Mitochondria Different-Phenotype (%) [11]: 85% | Population Mitotic Cells (%) [11]: 2% | Population Normal (%) [11]: 81% | Population Pyknosed Nuclei (%) [11]: 55% | Population Tubulin-Different-Phenotype (%) [11]: 85% | Total Cell Count [11]: 260 | Population Apoptotic (%) [12]: 100% | Population Fragmented Nuclei (%) [12]: 85% | Population Healthy Nuclei (%) [12]: 12% | Population Hoechst High Intensity Objects (%) [12]: 67% | Population Membrane Permeable-Phenotype (%) [12]: 81% | Population Mitochondria Different-Phenotype (%) [12]: 72% | Population Mitotic Cells (%) [12]: 0% | Population Normal (%) [12]: 32% | Population Pyknosed Nuclei (%) [12]: 1% | Population Tubulin-Different-Phenotype (%) [12]: 72% | Total Cell Count [12]: 534
